CHOP inhibitor: CHOP inhibition in unfolded protein response. inhibition, % at 10 µM. AID 2732. CHO-K1 CHOP-promoter luciferase, tunicamycin-induced, 15-18 h. actives 3.8% (n = 220,000);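 active = compounds that reduced the stress-induced luciferase reporter signal by more than about 70% of percent inhibition, limit read from the data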;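 also: 0% = tunicamycin plus vehicle and 100% = wells without tunicamycin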
T cruzi inh: T. cruzi replication inhibition; actives 1.4% (n = 300,000); inhibition, % (no concentration beside the values); T. cruzi beta-gal in NIH3T3, luminescence, 90 h;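 active = mean inhibition across valid replicates above about 55%, limit read from the data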;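 also: signal also drops with host cell toxicity which is not excluded here; 0% = plate median of DMSO wells and 100% = zero luminescence signal; higher percent means less beta-gal luminescence so fewer parasites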
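assay system = mouse NIH/3T3 fibroblasts infected with β-gal-expressing T. cruzi Tulahuen C4 | input = 5,000 NIH/3T3 host cells per well | buffer or medium = DMEM plus 2% FBS | timing = 3 h host attachment, then at least 90 h co-culture | measured by = GalScreen luminescence, 60 min | evaluation = luminescence reflecting intracellular parasite burden, expressed as percent inhibition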
XBP1 UPR activ: activators of adaptive arm of unfolded protein response (XBP1); CHO-XBP1 luciferase reporter, IRE1-XBP1 UPR activation, luminescence; percent of tunicamycin response, DMSO as zero; actives 0.33% (n = 330,000); activation, % at 20 µM;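 active = versus positive control, 20 µM dose yields 30% or more activation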;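 also: 100% = tunicamycin at 10 µg/mL and 0% = DMSO only wells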
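Material: CHO-XBP1 cells stably carrying IRE1-XBP1-driven luciferase reporter | Medium: F12 with 10% serum | Compound dosing: 20 µM single concentration, DMSO 1% | Incubation: Overnight seeding at 37 °C, 6 h compound treatment at 37 °C | Detection: Steady-Glo luminescence read | Read-out basis: % activation of reporter signal versus tunicamycin and DMSO controls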
Dynein cargo inh: dynein cargo transport inhibition. 3617.4 mouse cells, GR-EGFP nuclear translocation imaging; test concentration mostly 20 µM; stimulated with dexamethasone, 1 µM; active compounds read low. z-score, hits read low. actives 0.47% (n = 220,000);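 active = plate z-score of nuclear minus cytoplasmic receptor signal below a set negative limit, without overly bright fluorescence or cell loss, cut at about -3.5 in these data, passing the limit was not always enough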;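 also: z-score of nuclear minus cytoplasmic ring GR-EGFP intensity difference per well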
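Buffer or medium: tetracycline-free induction medium containing charcoal-stripped FBS / Reagent: dexamethasone agonist, 1.0 µM final, for 30 min / Technique: automated 10x imaging of fixed Hoechst-stained cells / Times: induction 48 h, compound 1 h, agonist 30 min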
L major viab: inhibitors of Leishmania major promastigote growth; actives 9% (n = 200,000); AID 1063; inhibition, % at 10 µM; Leishmania major promastigotes, resazurin fluorescence viability; in the data active = inhibition above about 50%;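 also: promastigotes grown with compound for 44 hours at 28 °C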
CHOP UPR activ: apoptotic UPR (CHOP) activation | CHO-CHOP luciferase reporter, luminescence; percent of tunicamycin response over DMSO baseline | activation, % at 10 µM | actives 0.34% (n = 330,000);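 active = at 10 µM dose, activation of 40% or more, normalized to positive control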;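 also: 100% = tunicamycin at 10 µg/mL and 0% = DMSO alone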
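System: CHO CHOP reporter cells. Amount: 500 cells per well. Buffer or medium: F12 medium, 10% FBS. Compound dosing: one dose, 10 µM in 0.5% DMSO. Incubation: 6 h compound exposure at 37 °C after overnight seeding. Technique: Steady-Glo luciferase luminescence. Benchmarks: tunicamycin and DMSO controls.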
* hit, by the source's call; u = inconclusive; x = not tested or not shown. This excerpt belongs to a sample that is enriched for hits.

SMILES	CHOP inhibitor	T cruzi inh	XBP1 UPR activ	Dynein cargo inh	L major viab	CHOP UPR activ
CN(/N=C/c1cccnc1)c1cnn(-c2ccc(F)c(Cl)c2)c(=O)c1Cl	-37	-1	2	0.84	68*	2
CC(C)NC(=S)n1cc(C(=O)c2cc(Cl)cc(Cl)c2O)cn1	x	-20	0	x	x	-1
CC(C)NC(=O)C1CCN(C(=O)c2cc3sccc3n2Cc2ccc(F)cc2)CC1	51	-12	-3	-0.22	13	15
OCC1CCCN(Cc2ccc(-c3ccccc3)cc2)C1 (stereo unspecified)	15	29	-1	2.1	96*	0
Cc1ccc(-n2cc(CN(C)Cc3ncc[nH]3)c(-c3cccc(C)c3)n2)cc1	22	58*	4	0.63	83*	-1
OCCN(CCO)CC(O)COc1ccc(Br)cc1 (stereo unspecified)	10	8	-3	-0.68	x	2
Cn1c(=O)n(C)c2cc(S(=O)(=O)NCc3ccccc3)ccc21	4	-9	3	-1.2	99*	-1
O=C(NC1CCN(Cc2ccccc2)CC1)c1ccc2c(c1)[nH]c(=O)n2Cc1ccc(F)cc1	25	58*	-4	-0.47	35	1
Clc1ccc2nc(C3CCN(Cc4nnnn4C4CCCCC4)CC3)[nH]c2c1	3	25	0	0.18	19	0
COc1ccc(C(NC(C)=O)c2ccc3cccnc3c2O)c(OC)c1 (stereo unspecified)	x	53	-3	x	x	-4
COc1cc(C(=O)NCCCN(C)C)ccc1OCC(=O)Nc1cccc(C(F)(F)F)c1	-8	57*	0	-1	38	-1
CCOC(=O)c1nc(C)sc1-c1ccnn1S(=O)(=O)c1cccc(Cl)c1	4	x	0	-0.65	x	2
Cc1ccc2c(c1)CCCN2S(=O)(=O)c1cccc(C(=O)Nc2ccccc2C(=O)O)c1	x	58*	-2	x	x	-1
CC(=O)OC(C(=O)Nc1ccccc1C)C(OC(C)=O)C(OC(C)=O)C(OC(C)=O)C(=O)Nc1ccccc1C (stereo unspecified)	x	x	x	-0.96	-7	x
Cc1cc(-c2csc(NC(=O)c3ccc(C#N)cc3)n2)c(C)n1Cc1ccco1	39	-7	-1	-0.66	51*	1
Cc1ccc(-c2cc(C(F)(F)F)n3nc(C(=O)Nc4ccon4)cc3n2)cc1C	9	-16	7	-0.32	x	5
COc1cccc(OCC(O)CN2CCN(C)CC2)c1 (stereo unspecified)	x	39	-1	x	x	2
COc1cccc(C2=CC(c3ccc(OC)c(OC)c3OC)n3nnnc3N2)c1 (stereo unspecified)	22	2	-4	0.9	79*	-1
Cc1ccc2nc(C)cc(C(=O)N3CCCC(CO)(Cc4ccccc4C)C3)c2c1 (stereo unspecified)	14	29	-2	1	61*	-2
O=C(CNC(=O)c1ccccc1Cl)N/N=C/c1ccc2c(c1)OCO2	x	-9	1	x	x	4
CC1C2=C(CCCC2=O)N(c2cccc3ccccc23)C2=C1C(=O)CCC2	x	x	x	-0.74	55*	x
CC(C)Cc1ccc(CN2CCCC(NC(=O)Cn3cnnn3)C2)cc1 (stereo unspecified)	x	u	-2	x	x	1
Cc1ccc(C(C)(C)C)c(OCCOCCN2CCCC2)c1	14	16	1	0.39	96*	1
Cc1cc(C(=O)Nc2cccc(C(=O)O)c2)oc1C	75*	4	-9	-1.1	-5	-11
Cc1cc(OC(C)C(=O)N2CCN(c3ccc(F)cc3)CC2)c2c(C)cc(=O)oc2c1 (stereo unspecified)	x	-6	-3	x	x	3
SMILES	CHOP inhibitor	T cruzi inh	XBP1 UPR activ	Dynein cargo inh	L major viab	CHOP UPR activ
N#Cc1nc(-c2ccc(F)cc2)oc1NCc1cccc2c1OCO2	84*	8	1	-0.59	-9	0
Cc1ccc(-n2c(CCc3ccccc3)nnc2SCC(=O)NCc2ccccc2)cc1C	85*	14	-2	-0.96	54*	3
Cc1ccc(C)n1-c1nnc(N2CCC(C(=O)NCCCN3CCN(C)CC3)CC2)s1	x	-19	-2	x	x	0
Cc1cccc(OCc2nnc(SCC(=O)NC3CCCCC3)n2C)c1	x	14	-5	x	x	-1
COc1ccc(NC(=O)c2ccccc2)cc1NS(=O)(=O)c1ccc(F)cc1	-11	3	-4	0.12	4	0
CCOc1ccccc1C(=O)N/N=C/c1ccoc1	x	x	0	x	x	0

Screening results from PubChem BioAssay.
